Several values for one entry are separate records, joined by “and”; a condition that tells them apart may be missing. Equal values may be shown once.
System: U2OS
Assay: Multiplex assay against U2OS
Assay type: toxicity, cell-based
Details: human
Outline: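 Cells were classed with CellPathfinder machine-learning gating, first as Hoechst high-intensity objects or normal cells, then (normal cells) as healthy, pyknosed or fragmented nuclei, and finally (pyknosed cells) as mitotic or apoptotic. Staining of live cells at seeding used Hoechst33342, BioTracker Green Microtubule Cytoskeleton Dye, MitoTracker Red and Annexin V Alexa Fluor 680, with imaging on a CQ1 microscope at 37°C and 5% CO2 after compound addition. Tubulin, mitochondrial-mass and membrane-permeability phenotypes are per cents of healthy-nucleus cells.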

[1] = 12 h, 1 µM, compound concentration 1 uM
[2] = 12 h, 10 µM, compound concentration 10 uM
[3] = 24 h, 1 µM, compound concentration 1 uM
[4] = 24 h, 10 µM, compound concentration 10 uM
[5] = 48 h, 1 µM, compound concentration 1 uM
[6] = 48 h, 10 µM, compound concentration 10 uM

## CCCCCCNC(=O)Nc1ccc(S(=O)(=O)Nc2ccc(CCNC[C@H](O)COc3ccc(O)cc3)cc2)cc1 [L-755507]
[1]
  Population Apoptotic (%): 86% and 100%
  Population Fragmented Nuclei (%): 22% and 18%
  Population Healthy Nuclei (%): 67% and 75%
  Population Hoechst High Intensity Objects (%): 4% and 0%
  Population Membrane Permeable-Phenotype (%): 4% and 10%
  Population Mitochondria Different-Phenotype (%): 4% and 1%
  Population Mitotic Cells (%): 13% and 0%
  Population Normal (%): 95% and 99%
  Population Pyknosed Nuclei (%): 9% and 5%
  Population Tubulin-Different-Phenotype (%): 4% and 5%
  Total Cell Count: 231 and 120
[2]
  Population Apoptotic (%): 60% and 72%
  Population Fragmented Nuclei (%): 31% and 19%
  Population Healthy Nuclei (%): 59% and 72%
  Population Hoechst High Intensity Objects (%): 3% and 2%
  Population Membrane Permeable-Phenotype (%): 13% and 19%
  Population Mitochondria Different-Phenotype (%): 11% and 15%
  Population Mitotic Cells (%): 40% and 27%
  Population Normal (%): 96% and 97%
  Population Pyknosed Nuclei (%): 9% and 8%
  Population Tubulin-Different-Phenotype (%): 10% and 15%
  Total Cell Count: 282 and 140
[3]
  Population Apoptotic (%): 83% and 92%
  Population Fragmented Nuclei (%): 22% and 23%
  Population Healthy Nuclei (%): 66% and 67%
  Population Hoechst High Intensity Objects (%): 4% and 2%
  Population Membrane Permeable-Phenotype (%): 5% and 11%
  Population Mitochondria Different-Phenotype (%): 5% and 1%
  Population Mitotic Cells (%): 16% and 7%
  Population Normal (%): 95% and 97%
  Population Pyknosed Nuclei (%): 11% and 9%
  Population Tubulin-Different-Phenotype (%): 3% and 5%
  Total Cell Count: 285 and 143
[4]
  Population Apoptotic (%): 85% and 88%
  Population Fragmented Nuclei (%): 25% and 14%
  Population Healthy Nuclei (%): 65% and 79%
  Population Hoechst High Intensity Objects (%): 2%
  Population Membrane Permeable-Phenotype (%): 7% and 9%
  Population Mitochondria Different-Phenotype (%): 4% and 5%
  Population Mitotic Cells (%): 14% and 11%
  Population Normal (%): 97%
  Population Pyknosed Nuclei (%): 9% and 6%
  Population Tubulin-Different-Phenotype (%): 3% and 6%
  Total Cell Count: 307 and 149
[5]
  Population Apoptotic (%): 78% and 91%
  Population Fragmented Nuclei (%): 14% and 26%
  Population Healthy Nuclei (%): 74% and 61%
  Population Hoechst High Intensity Objects (%): 1% and 4%
  Population Membrane Permeable-Phenotype (%): 6% and 12%
  Population Mitochondria Different-Phenotype (%): 3% and 5%
  Population Mitotic Cells (%): 21% and 8%
  Population Normal (%): 98% and 95%
  Population Pyknosed Nuclei (%): 11% and 12%
  Population Tubulin-Different-Phenotype (%): 3% and 6%
  Total Cell Count: 422 and 188
[6]
  Population Apoptotic (%): 80% and 94%
  Population Fragmented Nuclei (%): 19% and 13%
  Population Healthy Nuclei (%): 70% and 78%
  Population Hoechst High Intensity Objects (%): 2% and 1%
  Population Membrane Permeable-Phenotype (%): 7%
  Population Mitochondria Different-Phenotype (%): 2% and 3%
  Population Normal (%): 97% and 98%
  Population Pyknosed Nuclei (%): 9% and 7%
  Population Tubulin-Different-Phenotype (%): 4% and 6%
  Total Cell Count: 419 and 242

From ChEMBL document CHEMBL5724801, “EUbOPEN Chemogenomics Library - Multiplex” (2024)
